Test results reported in ChEMBL document CHEMBL5214983, “New Dual P-Glycoprotein (P-gp) and Human Carbonic Anhydrase XII (hCA XII) Inhibitors as Multidrug Resistance (MDR) Reversers in Cancer Cells” (J Med Chem, 2022).

How the values were obtained:
[1] = Stability in human plasma assessed as half-life measured by LC-MS/MS analysis; format: ADME, cell-free
Summary of the method: (§1)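 Analyte at 1 μM in PBS or in pooled human plasma, incubated at 37 °C for 0, 30, 60 and 120 min, in triplicate. Internal standard verapamil added, mixture centrifuged, supernatant dried and redissolved. Analyte quantified by LC-MS/MS. Half-life taken from the slope of ln(concentration) versus time. Ketoprofen ethyl ester served as plasma activity reference.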

[2] = Stability in PBS measured by LC-MS/MS analysis; format: physicochemical; details: buffer; summary of the method: as §1
[3] = target: T1, ATP-dependent translocase ABCB1 (Homo sapiens, UniProt P08183); assay: Inhibition of P-gp in doxorubicin-resistant carbonic anhydrase knockout human HT-29 cells overexpressing P-gp assessed as Vmax at 3 uM in presence of 0 to 100 uM doxorubicin […]; format: cell-based; details: ht-29, 3 µM
T1 sequence (P08183 whole entry): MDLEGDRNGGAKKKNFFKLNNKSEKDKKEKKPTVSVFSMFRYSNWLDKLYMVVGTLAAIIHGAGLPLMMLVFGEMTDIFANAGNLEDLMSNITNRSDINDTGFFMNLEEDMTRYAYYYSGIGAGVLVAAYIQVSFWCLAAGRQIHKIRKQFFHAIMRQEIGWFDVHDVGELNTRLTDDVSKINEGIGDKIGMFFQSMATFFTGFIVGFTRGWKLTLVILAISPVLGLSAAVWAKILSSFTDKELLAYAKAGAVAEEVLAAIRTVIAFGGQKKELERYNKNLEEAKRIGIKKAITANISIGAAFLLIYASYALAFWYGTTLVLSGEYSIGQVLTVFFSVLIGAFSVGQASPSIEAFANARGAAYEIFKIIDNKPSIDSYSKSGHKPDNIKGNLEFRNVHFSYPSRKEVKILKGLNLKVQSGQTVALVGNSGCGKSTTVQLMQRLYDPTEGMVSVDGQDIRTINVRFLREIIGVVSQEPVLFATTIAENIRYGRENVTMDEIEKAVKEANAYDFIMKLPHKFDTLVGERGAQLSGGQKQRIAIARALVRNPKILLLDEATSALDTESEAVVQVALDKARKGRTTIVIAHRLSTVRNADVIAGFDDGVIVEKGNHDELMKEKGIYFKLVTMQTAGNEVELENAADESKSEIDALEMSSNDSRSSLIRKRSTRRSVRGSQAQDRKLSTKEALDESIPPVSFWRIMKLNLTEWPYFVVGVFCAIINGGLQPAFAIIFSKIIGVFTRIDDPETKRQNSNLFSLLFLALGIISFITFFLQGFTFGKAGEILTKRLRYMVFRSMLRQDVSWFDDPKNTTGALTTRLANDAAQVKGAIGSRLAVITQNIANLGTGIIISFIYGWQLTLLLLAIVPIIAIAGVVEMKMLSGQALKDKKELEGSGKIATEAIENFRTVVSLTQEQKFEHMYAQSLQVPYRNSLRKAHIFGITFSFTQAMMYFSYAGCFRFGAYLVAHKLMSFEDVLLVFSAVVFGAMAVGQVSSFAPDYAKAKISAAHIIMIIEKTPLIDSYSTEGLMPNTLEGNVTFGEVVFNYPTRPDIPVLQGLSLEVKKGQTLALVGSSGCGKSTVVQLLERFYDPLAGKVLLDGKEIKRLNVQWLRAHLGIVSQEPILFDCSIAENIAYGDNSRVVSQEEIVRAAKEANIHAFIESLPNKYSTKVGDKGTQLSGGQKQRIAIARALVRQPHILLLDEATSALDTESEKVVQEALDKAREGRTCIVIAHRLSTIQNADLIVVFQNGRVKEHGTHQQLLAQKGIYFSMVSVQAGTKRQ
Summary of the method: (§2)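 Cells incubated 20 min with 0–100 μM doxorubicin, alone or with compound at 1 or 3 μM. A parallel set was left a further 10 min at 37 °C, then intracellular drug measured. Doxorubicin extruded (nmol/min/mg protein) plotted against initial concentration and fitted to Michaelis–Menten to give Vmax and Km. Mean ± SD.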

[4] = target: T1, ATP-dependent translocase ABCB1; assay: Inhibition of P-gp in doxorubicin-resistant human A549 cells overexpressing P-gp assessed as Vmax at 3 uM in presence of 0 to 100 uM doxorubicin […]; format: cell-based; details: a549, 3 µM; summary of the method: as §2
[5] = target: T1, ATP-dependent translocase ABCB1; assay: Inhibition of P-gp in doxorubicin-resistant human HT-29 cells overexpressing P-gp assessed as Vmax at 3 uM in presence of 0 to 100 uM doxorubicin […]; format: cell-based; details: ht-29, 3 µM; summary of the method: as §2
[6] = target: T1, ATP-dependent translocase ABCB1; assay: Inhibition of P-gp in doxorubicin-resistant human HT-29 cells overexpressing P-gp assessed as increase in doxorubicin retention 1 uM in presence of 5 uM doxorubicin measured after 24 hrs by spectrophotometric method; format: cell-based; details: ht-29, 24 h
Summary of the method: (§3)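 Resistant cells (wild-type, P-gp KO or hCA XII KO; KO lines selected with 1 μg/mL puromycin) exposed to 5 μM doxorubicin alone or with test compound at 1 or 3 μM. Cells washed, trypsinized and extracted in ethanol/0.3 N HCl. Doxorubicin fluorescence read at ex 475/em 553 nm and converted to nmol/mg cell protein with a calibration curve. Mean ± SD, n = 3.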

[7] = target: T1, ATP-dependent translocase ABCB1; assay: Inhibition of P-gp in human HT-29 cells overexpressing P-gp assessed as Vmax at 1 uM in presence of 0 to 100 uM doxorubicin […]; format: cell-based; details: ht-29, 1 µM; summary of the method: as §2
[8] = target: T1, ATP-dependent translocase ABCB1; assay: Inhibition of P-gp in doxorubicin-resistant carbonic anhydrase knockout human A549 cells overexpressing P-gp assessed as Vmax at 3 uM in presence of 0 to 100 uM doxorubicin […]; format: cell-based; details: a549, 3 µM; summary of the method: as §2
[9] = target: T1, ATP-dependent translocase ABCB1; assay: Inhibition of P-gp in human A549 cells overexpressing P-gp assessed as Vmax at 1 uM in presence of 0 to 100 uM doxorubicin […]; format: cell-based; details: a549, 1 µM; summary of the method: as §2
[10] = target: T1, ATP-dependent translocase ABCB1; assay: Inhibition of P-gp in doxorubicin-resistant human A549 cells overexpressing P-gp assessed as increase in doxorubicin retention 3 uM in presence of 5 uM doxorubicin measured after 24 hrs by spectrophotometric method; format: cell-based; details: a549, 24 h; summary of the method: as §3
[11] = target: T1, ATP-dependent translocase ABCB1; assay: Inhibition of P-gp in doxorubicin-resistant carbonic anhydrase knockout human HT-29 cells overexpressing P-gp assessed as Vmax at 1 uM in presence of 0 to 100 uM doxorubicin […]; format: cell-based; details: ht-29, 1 µM; summary of the method: as §2
[12] = target: T1, ATP-dependent translocase ABCB1; assay: Inhibition of P-gp in doxorubicin-resistant human HT-29 cells overexpressing P-gp assessed as Vmax at 1 uM in presence of 0 to 100 uM doxorubicin […]; format: cell-based; details: ht-29, 1 µM; summary of the method: as §2
[13] = target: T1, ATP-dependent translocase ABCB1; assay: Inhibition of P-gp in human HT-29 cells overexpressing P-gp assessed as Vmax at 3 uM in presence of 0 to 100 uM doxorubicin […]; format: cell-based; details: ht-29, 3 µM; summary of the method: as §2
[14] = target: T1, ATP-dependent translocase ABCB1; assay: Inhibition of P-gp in doxorubicin-resistant human A549 cells overexpressing P-gp assessed as Vmax at 1 uM in presence of 0 to 100 uM doxorubicin […]; format: cell-based; details: a549, 1 µM; summary of the method: as §2
[15] = target: T1, ATP-dependent translocase ABCB1; assay: Inhibition of P-gp in doxorubicin-resistant carbonic anhydrase knockout human A549 cells overexpressing P-gp assessed as Vmax at 1 uM in presence of 0 to 100 uM doxorubicin […]; format: cell-based; details: a549, 1 µM; summary of the method: as §2
[16] = target: T1, ATP-dependent translocase ABCB1; assay: Inhibition of P-gp in doxorubicin-resistant human A549 cells overexpressing P-gp assessed as increase in doxorubicin retention 1 uM in presence of 5 uM doxorubicin measured after 24 hrs by spectrophotometric method; format: cell-based; details: a549, 24 h; summary of the method: as §3
[17] = target: T1, ATP-dependent translocase ABCB1; assay: Inhibition of P-gp in human A549 cells overexpressing P-gp assessed as Vmax at 3 uM in presence of 0 to 100 uM doxorubicin […]; format: cell-based; details: a549, 3 µM; summary of the method: as §2
[18] = target: T1, ATP-dependent translocase ABCB1; assay: Inhibition of P-gp in doxorubicin-resistant human HT-29 cells overexpressing P-gp assessed as increase in doxorubicin retention 3 uM in presence of 5 uM doxorubicin measured after 24 hrs by spectrophotometric method; format: cell-based; details: ht-29, 24 h; summary of the method: as §3

Structure (SMILES) | Stability [1] | Stability [2] | other results
COc1cc(C(=O)OCCCN(CCCCCCOC(=O)c2c3ccccc3cc3ccccc23)CCCOc2ccc3ccc(=O)oc3c2)cc(OC)c1OC | Stable | Stable | –
COc1cc(/C=C/C(=O)OCCCN(CCCCCCOC(=O)c2c3ccccc3cc3ccccc23)CCCOc2ccc3ccc(=O)oc3c2)cc(OC)c1OC | Stable | Stable | –
COc1cc(/C=C/C(=O)OCCCCCCCN(CCCOC(=O)c2c3ccccc3cc3ccccc23)CCCOc2ccc3ccc(=O)oc3c2)cc(OC)c1OC | Stable | Stable | –
COc1cc(C(=O)OCCCCCCCN(CCCOC(=O)c2c3ccccc3cc3ccccc23)CCCOc2ccc3ccc(=O)oc3c2)cc(OC)c1OC | Stable | Stable | –
COc1cc(C(=O)OCCCN(CCCCCOC(=O)c2c3ccccc3cc3ccccc23)CCCOc2ccc3ccc(=O)oc3c2)cc(OC)c1OC | Stable | Stable | –
COc1cc(C(=O)OCCCN(CCCCCCCOC(=O)c2c3ccccc3cc3ccccc23)CCCOc2ccc3ccc(=O)oc3c2)cc(OC)c1OC | Stable | Stable | –
O=C(OCCCCCN(CCCOC(=O)c1c2ccccc2cc2ccccc12)CCCOc1ccc2ccc(=O)oc2c1)c1c2ccccc2cc2ccccc12 | Stable | Stable | –
O=C(OCCCCCCCN(CCCOC(=O)c1c2ccccc2cc2ccccc12)CCCOc1ccc2ccc(=O)oc2c1)c1c2ccccc2cc2ccccc12 | Stable | Stable | –
O=C(OCCCCCCN(CCCOC(=O)c1c2ccccc2cc2ccccc12)CCCOc1ccc2ccc(=O)oc2c1)c1c2ccccc2cc2ccccc12 | Stable | Stable | –
COc1cc(C(=O)OCCCCCN(CCCOC(=O)c2c3ccccc3cc3ccccc23)CCCOc2ccc3ccc(=O)oc3c2)cc(OC)c1OC | Stable | Stable | –
COc1cc(C(=O)OCCCCCCN(CCCOC(=O)c2c3ccccc3cc3ccccc23)CCCOc2ccc3ccc(=O)oc3c2)cc(OC)c1OC | Stable | Stable | –
COc1cc(/C=C/C(=O)OCCCN(CCCCCCCOC(=O)c2c3ccccc3cc3ccccc23)CCCOc2ccc3ccc(=O)oc3c2)cc(OC)c1OC | Stable | Stable | –

Second part, led by results:

Stability [1] | Stability [2] | Structure (SMILES) | other results
Stable | Stable | COc1cc(C(=O)OCCCCCCCN(CCCOC(=O)c2cc(OC)c(OC)c(OC)c2)CCCOc2ccc3ccc(=O)oc3c2)cc(OC)c1OC | –
Stable | Stable | COc1cc(C(=O)OCCCCCN(CCCOC(=O)c2cc(OC)c(OC)c(OC)c2)CCCOc2ccc3ccc(=O)oc3c2)cc(OC)c1OC | Vmax [3]: 3.22 µmol/min; Vmax [4]: 3.98 µmol/min; Vmax [5]: 3.21 µmol/min; inhibition (INH) [6]: Active; Vmax [7]: 3.29 µmol/min; Vmax [8]: 2.74 µmol/min; Vmax [9]: 2.36 µmol/min; inhibition (INH) [10]: Active; Vmax [11]: 4.3 µmol/min; Vmax [12]: 5.3 µmol/min; Vmax [13]: 3.12 µmol/min; Vmax [14]: 5.1 µmol/min; Vmax [15]: 3.75 µmol/min; inhibition (INH) [16]: Active; Vmax [17]: 2.35 µmol/min; inhibition (INH) [18]: Active
Stable | Stable | COc1cc(/C=C/C(=O)OCCCN(CCCCCCOC(=O)c2cc(OC)c(OC)c(OC)c2)CCCOc2ccc3ccc(=O)oc3c2)cc(OC)c1OC | –
Stable | Stable | COc1cc(/C=C/C(=O)OCCCCCN(CCCOC(=O)/C=C/c2cc(OC)c(OC)c(OC)c2)CCCOc2ccc3ccc(=O)oc3c2)cc(OC)c1OC | –
Stable | Stable | COc1cc(/C=C/C(=O)OCCCN(CCCCCOC(=O)c2c3ccccc3cc3ccccc23)CCCOc2ccc3ccc(=O)oc3c2)cc(OC)c1OC | –
Stable | Stable | COc1cc(/C=C/C(=O)OCCCCCN(CCCOC(=O)c2cc(OC)c(OC)c(OC)c2)CCCOc2ccc3ccc(=O)oc3c2)cc(OC)c1OC | –
Stable | Stable | COc1cc(/C=C/C(=O)OCCCCCCN(CCCOC(=O)/C=C/c2cc(OC)c(OC)c(OC)c2)CCCOc2ccc3ccc(=O)oc3c2)cc(OC)c1OC | –
Stable | Stable | COc1cc(/C=C/C(=O)OCCCCCCCN(CCCOC(=O)/C=C/c2cc(OC)c(OC)c(OC)c2)CCCOc2ccc3ccc(=O)oc3c2)cc(OC)c1OC | –
Stable | Stable | COc1cc(/C=C/C(=O)OCCCCCCCN(CCCOC(=O)c2cc(OC)c(OC)c(OC)c2)CCCOc2ccc3ccc(=O)oc3c2)cc(OC)c1OC | –
Stable | Stable | COc1cc(/C=C/C(=O)OCCCCCN(CCCOC(=O)c2c3ccccc3cc3ccccc23)CCCOc2ccc3ccc(=O)oc3c2)cc(OC)c1OC | –
Stable | Stable | COc1cc(/C=C/C(=O)OCCCN(CCCCCCCOC(=O)c2cc(OC)c(OC)c(OC)c2)CCCOc2ccc3ccc(=O)oc3c2)cc(OC)c1OC | –
Stable | Stable | COc1cc(C(=O)OCCCCCCN(CCCOC(=O)c2cc(OC)c(OC)c(OC)c2)CCCOc2ccc3ccc(=O)oc3c2)cc(OC)c1OC | Vmax [3]: 3.45 µmol/min; Vmax [4]: 4.14 µmol/min; Vmax [5]: 3.8 µmol/min; inhibition (INH) [6]: Active; Vmax [7]: 3.21 µmol/min; Vmax [8]: 2.92 µmol/min; Vmax [9]: 2.43 µmol/min; inhibition (INH) [10]: Active; Vmax [11]: 4.27 µmol/min; Vmax [12]: 4.73 µmol/min; Vmax [13]: 3.28 µmol/min; Vmax [14]: 5.27 µmol/min; Vmax [15]: 3.6 µmol/min; inhibition (INH) [16]: Active; Vmax [17]: 2.41 µmol/min; inhibition (INH) [18]: Active
Stable | Stable | COc1cc(/C=C/C(=O)OCCCN(CCCCCOC(=O)c2cc(OC)c(OC)c(OC)c2)CCCOc2ccc3ccc(=O)oc3c2)cc(OC)c1OC | –
Stable | Stable | COc1cc(/C=C/C(=O)OCCCCCCN(CCCOC(=O)c2cc(OC)c(OC)c(OC)c2)CCCOc2ccc3ccc(=O)oc3c2)cc(OC)c1OC | –
Stable | Stable | COc1cc(/C=C/C(=O)OCCCCCCN(CCCOC(=O)c2c3ccccc3cc3ccccc23)CCCOc2ccc3ccc(=O)oc3c2)cc(OC)c1OC | –
